The values that follow come from ChEMBL document CHEMBL4052757, “Bistacrines as potential antitrypanosomal agents” (Bioorg Med Chem, 2017).

Broadly, the IC50 is the midpoint of a concentration-inhibition curve. High values mean weaker potency, low ones greater potency. For orientation: inhibition means the drop in the measured response relative to a control, in per cent. A word on the Ki: it is the dissociation constant of the complex between target and ligand, obtained from inhibition or displacement.

The subject of data set [1] is Trypanosoma brucei brucei. The experiment in a line: Antitrypanosomal activity against Trypanosoma brucei brucei TC221 after 72 hrs by alamar blue assay. In kind it is functional. As to conditions: TC221, 72 h. An outline of the steps:
(§1)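 T. b. brucei TC221 bloodstream-form proliferation measured by alamarBlue (resazurin reduced to resorufin by living cells); 48 h and 72 h read-outs. IC50 derived per Räz et al. method; each compound tested in duplicate, mean of two values.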
Background: Alamar Blue is a resazurin reagent that responds to reducing activity.

The subject of data set [2] is Trypanosoma brucei brucei. The experiment in a line: Antitrypanosomal activity against Trypanosoma brucei brucei TC221 after 48 hrs by alamar blue assay. It counts as functional. As to conditions: TC221, 48 h. An outline of the steps: as §1
In data set [3] the test system is J774.1. The experiment in a line: Cytotoxicity against mouse J774.1 cells after 24 hrs by alamar blue assay. Particulars: J774.1, 24 h. In kind it is cell-based.
The nature of data set [4]: Selectivity index, ratio of IC50 for mouse J774.1 cells to IC50 for Trypanosoma brucei brucei TC221 measured after 48 hrs. It counts as toxicity. As to conditions: J774.1 cells (versus Trypanosoma brucei brucei TC221), read-out: Ratio IC50. An outline of the steps: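 Selectivity index computed as IC50 (J774.1 macrophages, alamarBlue) divided by IC50 (T. b. brucei TC221, alamarBlue); duplicate determinations, means used.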

Data set [5] is described as follows: Stability of the compound. It counts as physicochemical.
The subject of data set [6] is Leishmania infantum. The data set is described as follows: Antileishmanial activity against Leishmania infantum. In kind it is functional.
Data set [7] can be described thus: Inhibition of trypanothione reductase.
The target in data set [8] is Rhodesain (Trypanosoma brucei rhodesiense) (UniProt Q95PM0). The data set is described as follows: Inhibition of Trypanosoma brucei rhodesiense rhodesain at 20 uM using Cbz-Phe-Arg-AMC as substrate measured for 5 mins by spectrofluorometric analysis relative to control. An outline of the steps:
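Rhodesain in 50 mM sodium acetate pH 5.5 with 5 mM DTT, 5 mM EDTA, 200 mM NaCl; inhibitor 20 µM, substrate Cbz-Phe-Arg-AMC; AMC fluorescence (ex 380/em 460 nm) followed 5 min; activity from slopes of fluorescence vs time versus DMSO control; run in duplicate.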

Data set [9] concerns the target Rhodesain (Trypanosoma brucei rhodesiense, UniProt Q95PM0). The experiment in a line: Inhibition of Trypanosoma brucei rhodesiense rhodesain using Cbz-Phe-Arg-AMC as substrate measured for 10 mins by spectrofluorometric analysis.
Data set [10] concerns the target Rhodesain (Trypanosoma brucei rhodesiense) (UniProt Q95PM0). The data set is described as follows: Inhibition of Trypanosoma brucei rhodesiense rhodesain using Cbz-Phe-Arg-AMC as substrate by spectrofluorometric analysis.
Data set [11] deals with Trypanothione reductase (Trypanosoma cruzi) (UniProt P28593). The data set is described as follows: Inhibition of Trypanosoma cruzi trypanothione reductase at 5 uM using 100 uM trypanothione disulfide as substrate by spectrophotometric method relative to control. An outline of the steps:
(§2)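 TcTryR (about 2 nM) in 40 mM HEPES, 1 mM EDTA, pH 7.5, 100 µM NADPH; inhibitor at fixed 2 or 5 µM (screening range 1–5 µM) from DMSO stock; TS2 fixed at 40 or 100 µM; absorbance decrease monitored; percent inhibition versus DMSO control.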

The target is the same in data set [12]. The experiment in a line: Inhibition of Trypanosoma cruzi trypanothione reductase at 5 uM using 40 uM trypanothione disulfide as substrate by spectrophotometric method relative to control. The procedure, abridged: as §2
The target is the same in data set [13]. The experiment in a line: Inhibition of Trypanosoma cruzi trypanothione reductase at 2 uM using 100 uM trypanothione disulfide as substrate by spectrophotometric method relative to control. The procedure, abridged: as §2
The target is the same in data set [14]. The data set is described as follows: Inhibition of Trypanosoma cruzi trypanothione reductase at 2 uM using 40 uM trypanothione disulfide as substrate by spectrophotometric method relative to control. An outline of the steps: as §2
Data set [15] has the same target. The data set is described as follows: Inhibition of Trypanosoma cruzi trypanothione reductase at 50 uM using 100 uM trypanothione disulfide as substrate by spectrophotometric method relative to control.
Data set [16] is described as follows: Ratio of IC50 for Trypanosoma brucei rhodesiense rhodesain to IC50 for Trypanosoma brucei brucei TC221.
Data set [17] concerns Trypanosoma brucei. The data set is described as follows: Inhibition of Trypanosoma brucei trypanothione reductase at 5 uM using 100 uM trypanothione disulfide as substrate by spectrophotometric method relative to control. An outline of the steps:
(§3)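 TbTryR (about 2 nM) in 40 mM HEPES, 1 mM EDTA, pH 7.5 with 100 µM NADPH; inhibitor 5 µM from DMSO stock, fixed TS2 at 100 or 40 µM; NADPH consumption followed as absorbance decrease; inhibition relative to DMSO control.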

Data set [18] has as its system Trypanosoma brucei. The data set is described as follows: Inhibition of Trypanosoma brucei trypanothione reductase at 5 uM using 40 uM trypanothione disulfide as substrate by spectrophotometric method relative to control. An outline of the steps: as §3
A short description of data set [19]: Mixed-type inhibition of Trypanosoma brucei trypanothione reductase assessed as enzyme-substrate complex using varying levels of trypanothione disulfide as substrate by Lineweaver-burk plot analysis. An outline of the steps:
(§4)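 TbTryR kinetics in HEPES/EDTA pH 7.5 with 100 µM NADPH; TS2 varied 20–200 µM at several inhibitor levels, DMSO control; Lineweaver-Burk plots; Ki and Ki' fitted.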

Data set [20] in a line: Mixed-type inhibition of Trypanosoma brucei trypanothione reductase assessed as enzyme-substrate-inhibitor complex using varying levels of trypanothione disulfide as substrate by Lineweaver-burk plot analysis. An outline of the steps: as §4
For data set [21], the target named is Rhodesain (Trypanosoma brucei rhodesiense) (UniProt Q95PM0). The experiment in a line: Inhibition of Trypanosoma brucei rhodesiense rhodesain assessed as second-order rate constant using Cbz-Phe-Arg-AMC as substrate measured for 10 mins by spectrofluorometric analysis.
Rhodesain (Trypanosoma brucei rhodesiense), sequence (Q95PM0 1-450): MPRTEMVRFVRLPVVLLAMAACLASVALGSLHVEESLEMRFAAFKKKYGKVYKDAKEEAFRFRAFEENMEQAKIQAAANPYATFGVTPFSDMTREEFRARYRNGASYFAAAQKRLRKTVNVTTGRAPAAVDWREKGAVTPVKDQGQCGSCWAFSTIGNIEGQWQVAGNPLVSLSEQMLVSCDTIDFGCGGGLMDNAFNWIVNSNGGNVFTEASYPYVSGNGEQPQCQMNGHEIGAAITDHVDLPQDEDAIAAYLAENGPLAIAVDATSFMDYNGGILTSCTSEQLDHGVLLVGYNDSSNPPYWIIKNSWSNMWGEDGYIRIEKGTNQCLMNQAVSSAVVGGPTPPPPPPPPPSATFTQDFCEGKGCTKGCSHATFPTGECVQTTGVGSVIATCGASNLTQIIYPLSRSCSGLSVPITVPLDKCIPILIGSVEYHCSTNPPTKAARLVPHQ

Active and inactive are the calls of the source. The rule behind the calls is not given here.

Trypanothione reductase (Trypanosoma cruzi), sequence (P28593 whole entry, looked up): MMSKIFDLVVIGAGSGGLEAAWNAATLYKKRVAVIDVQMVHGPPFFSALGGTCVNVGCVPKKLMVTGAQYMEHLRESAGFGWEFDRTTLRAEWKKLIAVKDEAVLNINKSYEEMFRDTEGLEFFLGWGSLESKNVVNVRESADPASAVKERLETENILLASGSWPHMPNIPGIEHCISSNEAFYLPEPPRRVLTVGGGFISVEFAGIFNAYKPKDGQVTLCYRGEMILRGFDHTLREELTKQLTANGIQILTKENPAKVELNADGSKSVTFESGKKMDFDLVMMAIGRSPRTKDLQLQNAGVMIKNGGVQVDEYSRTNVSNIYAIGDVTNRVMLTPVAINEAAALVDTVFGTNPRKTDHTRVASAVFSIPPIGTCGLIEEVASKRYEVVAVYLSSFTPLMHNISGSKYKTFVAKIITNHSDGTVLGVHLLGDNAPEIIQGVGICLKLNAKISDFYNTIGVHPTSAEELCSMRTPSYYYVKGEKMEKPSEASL
Rhodesain, sequence (Q95PM0 whole entry): as the sequence (Q95PM0 1-450) above

Regarding `C1=Cc2c(nc3ccccc3c2NCCCCCCCCNc2c3c(nc4ccccc24)CCC=C3)CC1`, the results for the IC50 in [1], in [2] and in data set [3] were 250 nM, 80 nM and 1700 nM, respectively. Besides, the selectivity ratio at 48 h in data set [4] turned out to be 21.3. In data set [5], the Stability entry was “Stable”. Besides, the result in [6] was Active. Further, the inhibition result in data set [7] was “Active”.
On to `c1ccc2c(NCCCCCCCCNc3c4c(nc5ccccc35)CCCC4)c3c(nc2c1)CCCC3`, for which the results for the IC50 in data set [1], in data set [2] and in [9] were 660 nM, 400 nM and 16900 nM, respectively. Moreover, the inhibition in [8] is 87%; in data set [10], “Dose-dependent effect”; in [11] it was 64.4 to 68.5%; in [12], 73.3 to 78.3%; in data set [13], 28.8 to 32.9%; in data set [14] it was 45 to 46.7%. For the same compound, the inhibition in [15] worked out at 100%. In addition, the result in data set [6] was Active.
With `C1=Cc2c(nc3ccccc3c2NCCCCCCCCCCNc2c3c(nc4ccccc24)CCC=C3)CC1`, the 50% inhibitory concentration (IC50) in [1] amounted to 880 nM; in [2], 290 nM; in data set [3], 9700 nM. Besides, in data set [4], the selectivity ratio at 48 h came out at 33.4. Moreover, the Stability entry in data set [5] is “Stable”. Moreover, the result in [6] was Active. Besides, the inhibition result in [7] is “Active”.
In the case of `c1ccc2c(NCCCCCCNc3c4c(nc5ccccc35)CCCC4)c3c(nc2c1)CCCC3`, the half-inhibitory concentration (IC50) stood at 330 nM in data set [1], 260 nM in data set [2] and 3000 nM in data set [3]. Moreover, the inhibition is 25% in [8]; 45.2 to 47.9% in data set [11]; 56.6 to 57.5% in data set [12]; 15.1% in data set [13]; 27.5 to 29.2% in data set [14]. Further, in data set [6], the result was Active.
Turning to `CC1CCc2c(nc3ccc([N+](=O)[O-])cc3c2NCCCCCCNc2c3c(nc4ccc([N+](=O)[O-])cc24)CC(C)CC3)C1` (configuration not stated), the IC50 in data set [1] amounted to 680 nM; in data set [2], 620 nM; in data set [9], 5800 nM. The selectivity ratio at 48 h in [4] is 38.5. For the same compound, the results for the inhibition in data set [8] and in data set [10] were 82% and “Dose-dependent effect”, respectively. Also, the Ratio IC50 in data set [16] stood at 10. The result in data set [6] was Active. Further, the inhibition entry in data set [7] is “Active”.
For `Clc1ccc2c(NCCCCCCNc3c4c(nc5cc(Cl)ccc35)CCCC4)c3c(nc2c1)CCCC3`, the concentration for half-maximal inhibition (IC50) in data set [1] is 710 nM; in data set [2] it was 640 nM; in data set [3], 2800 nM; in [9], 7400 nM. Further, the selectivity ratio at 48 h in [4] is 4.4. Besides, the inhibition in data set [8] was 61%; in data set [10], “Dose-dependent effect”. Also, the Ratio IC50 in data set [16] was found to be 10. In addition, the result in data set [6] was Active. Also, the inhibition result in [7] is “Active”.
Turning to `C1=Cc2c(nc3ccccc3c2NCCCCCCCCCNc2c3c(nc4ccccc24)CCC=C3)CC1`, the half-inhibitory concentration (IC50) in data set [1] is 250 nM; in [2], 90 nM; in [3] it was 1600 nM. For the same compound, in data set [4], the selectivity ratio at 48 h was 16.7. In addition, the Stability entry in [5] is on record as “Stable”. The result in data set [6] was Active. Moreover, the inhibition result in data set [7] is “Active”.
With `C1=Cc2c(nc3ccccc3c2NCCCCCCCNc2c3c(nc4ccccc24)CCC=C3)CC1`, the IC50 in [1] was 10 nM; in data set [2] it was 10 nM; in data set [3] it was 1500 nM. In data set [4], the selectivity ratio at 48 h was 152. For the same compound, in data set [5], the Stability entry was “Stable”. Also, the results for the inhibition in data set [17] and in data set [18] were 53% and 47%, respectively. Besides, the figures for the Ki in [19] and in data set [20] were 1200 nM and 12000 nM, respectively. In addition, in data set [6], the result was Active. The inhibition entry in [7] is “Active”.
As to `CN1CCN(C(=O)N[C@@H](Cc2ccccc2)C(=O)N[C@H](/C=C/S(=O)(=O)c2ccccc2)CCc2ccccc2)CC1`, the K in [21] worked out at 500000 M⁻¹ s⁻¹.
With `c1ccc2c(NCCCCCCCNc3c4c(nc5ccccc35)CCCC4)c3c(nc2c1)CCCC3`, the results for the IC50 in data set [1] and in data set [2] were 590 nM and 160 nM, respectively. Besides, the inhibition in [8] was 44%; in data set [11], 51 to 55%; in data set [12], 66.4%; in data set [13] it was 23.2 to 25.8%; in [14], 34.4 to 37.8%; in [17] it was 53%. This compound displayed an inhibition in data set [18] of 66%. Further, the outcome in data set [6] was Active.
